The source made the active and inactive calls. The calls are words filed in the database; no cut-off is given here.
Assays:
[1] = target: T1, Polyunsaturated fatty acid 5-lipoxygenase (Homo sapiens, UniProt P09917); assay: Inhibition of 5-LOX (unknown origin) using arachidonic acid as substrate after 5 mins by EIA
T1 sequence (P09917 whole entry): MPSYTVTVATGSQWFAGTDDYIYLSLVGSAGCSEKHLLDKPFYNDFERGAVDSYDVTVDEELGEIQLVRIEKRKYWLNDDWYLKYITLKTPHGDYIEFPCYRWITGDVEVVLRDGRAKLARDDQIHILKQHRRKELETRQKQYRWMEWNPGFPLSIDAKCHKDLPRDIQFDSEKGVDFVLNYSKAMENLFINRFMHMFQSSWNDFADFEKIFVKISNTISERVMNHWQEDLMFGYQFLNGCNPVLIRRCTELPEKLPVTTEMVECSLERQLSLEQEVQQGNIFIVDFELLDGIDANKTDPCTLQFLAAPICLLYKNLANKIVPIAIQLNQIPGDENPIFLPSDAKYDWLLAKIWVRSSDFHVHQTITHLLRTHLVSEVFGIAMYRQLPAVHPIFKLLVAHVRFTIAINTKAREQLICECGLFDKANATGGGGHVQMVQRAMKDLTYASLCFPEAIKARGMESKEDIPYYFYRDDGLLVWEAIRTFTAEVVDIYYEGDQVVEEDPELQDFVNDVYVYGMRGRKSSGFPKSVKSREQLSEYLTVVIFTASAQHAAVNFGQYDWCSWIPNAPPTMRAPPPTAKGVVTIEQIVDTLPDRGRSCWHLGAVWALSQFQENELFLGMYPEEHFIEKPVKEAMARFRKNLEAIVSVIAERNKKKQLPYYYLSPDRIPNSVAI
Method in brief: (§1)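 Test compounds dissolved in DMSO at 0.01, 0.1, 1, 10 and 100 µM. Each was added to 5-LOX enzyme in assay buffer, and the reaction was started with arachidonic acid substrate. Plates were shaken 5 min, chromogen was added, shaken 5 min more, then read at 490 nm. Blanks were buffer plus AA; positive controls were enzyme plus AA. Run in duplicate, means with deviation <5% used. Percent inhibition was calculated from lipoxygenase activity; IC50 derived from the concentration series.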

[2] = target: Prostaglandin G/H synthase 1 (Homo sapiens) (UniProt P23219); assay: Inhibition of COX1 (unknown origin) by EIA
Chain of Prostaglandin G/H synthase 1 (Homo sapiens) (P23219 whole entry): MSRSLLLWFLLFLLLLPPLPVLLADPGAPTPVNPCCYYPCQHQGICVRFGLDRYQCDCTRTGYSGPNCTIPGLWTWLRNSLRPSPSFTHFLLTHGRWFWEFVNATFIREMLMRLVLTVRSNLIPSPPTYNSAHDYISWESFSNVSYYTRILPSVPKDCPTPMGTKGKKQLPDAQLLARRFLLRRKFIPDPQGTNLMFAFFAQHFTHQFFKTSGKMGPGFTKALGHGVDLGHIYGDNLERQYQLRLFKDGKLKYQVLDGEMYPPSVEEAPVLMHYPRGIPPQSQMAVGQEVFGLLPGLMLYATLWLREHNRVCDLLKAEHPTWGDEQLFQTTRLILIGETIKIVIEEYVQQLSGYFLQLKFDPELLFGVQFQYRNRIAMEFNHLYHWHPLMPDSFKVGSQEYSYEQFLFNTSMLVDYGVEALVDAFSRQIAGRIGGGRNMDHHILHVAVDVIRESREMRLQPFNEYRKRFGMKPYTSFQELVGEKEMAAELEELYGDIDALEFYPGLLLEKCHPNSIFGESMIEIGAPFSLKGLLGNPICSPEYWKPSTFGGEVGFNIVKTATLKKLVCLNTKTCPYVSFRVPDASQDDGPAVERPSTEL

[3] = target: Phospholipase A2 (Homo sapiens) (UniProt P04054); assay: Inhibition of PLA2 (unknown origin) by Ellman's method
Chain of Phospholipase A2 (Homo sapiens) (P04054 23-148 limits assumed): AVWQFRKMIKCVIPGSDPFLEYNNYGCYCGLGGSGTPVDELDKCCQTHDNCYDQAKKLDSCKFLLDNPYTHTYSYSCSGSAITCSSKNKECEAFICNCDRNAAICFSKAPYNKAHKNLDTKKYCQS

[4] = target: T2, Polyunsaturated fatty acid 5-lipoxygenase (Homo sapiens) (UniProt P09917); assay: Inhibition of 5-LOX (unknown origin) using arachidonic acid as substrate at 0.1 uM after 5 mins by EIA; method in brief: as §1
T2 sequence (whole entry): T1 sequence (P09917 whole entry)

[5] = target: T3, Prostaglandin G/H synthase 2 (Homo sapiens) (UniProt P35354); assay: Inhibition of COX2 (unknown origin) by EIA
T3 sequence (whole entry): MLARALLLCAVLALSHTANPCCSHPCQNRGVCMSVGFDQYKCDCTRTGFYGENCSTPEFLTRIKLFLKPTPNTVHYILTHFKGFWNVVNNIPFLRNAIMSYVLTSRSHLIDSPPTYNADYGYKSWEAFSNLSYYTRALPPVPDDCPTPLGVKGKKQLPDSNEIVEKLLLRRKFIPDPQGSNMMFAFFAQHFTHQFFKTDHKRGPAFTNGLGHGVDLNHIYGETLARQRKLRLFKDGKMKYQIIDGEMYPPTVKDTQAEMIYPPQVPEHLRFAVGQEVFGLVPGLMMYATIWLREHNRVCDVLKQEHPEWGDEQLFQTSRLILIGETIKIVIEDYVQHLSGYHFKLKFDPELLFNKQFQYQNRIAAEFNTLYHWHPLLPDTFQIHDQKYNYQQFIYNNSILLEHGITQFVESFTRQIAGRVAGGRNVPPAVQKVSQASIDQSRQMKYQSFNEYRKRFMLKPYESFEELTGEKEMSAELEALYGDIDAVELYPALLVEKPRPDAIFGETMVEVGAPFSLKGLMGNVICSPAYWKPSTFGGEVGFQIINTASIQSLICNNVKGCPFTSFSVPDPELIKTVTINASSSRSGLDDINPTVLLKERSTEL

[6] = target: T2, Polyunsaturated fatty acid 5-lipoxygenase (Homo sapiens); assay: Inhibition of 5-LOX (unknown origin) using arachidonic acid as substrate at 10 uM after 5 mins by EIA; method in brief: as §1
[7] = target: T2, Polyunsaturated fatty acid 5-lipoxygenase (Homo sapiens); assay: Inhibition of 5-LOX (unknown origin) using arachidonic acid as substrate at 100 uM after 5 mins by EIA; method in brief: as §1
[8] = target: T2, Polyunsaturated fatty acid 5-lipoxygenase (Homo sapiens); assay: Inhibition of 5-LOX (unknown origin) using arachidonic acid as substrate at 1 uM after 5 mins by EIA; method in brief: as §1
[9] = target: T2, Polyunsaturated fatty acid 5-lipoxygenase (Homo sapiens); assay: Inhibition of 5-LOX (unknown origin) using arachidonic acid as substrate at 0.01 uM after 5 mins by EIA; method in brief: as §1
[10] = target: T1, Polyunsaturated fatty acid 5-lipoxygenase; assay: (§2) Inhibition of 5-LOX (unknown origin) by UV-Vis spectrophotometry
Method in brief: (§3)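 UV–visible spectral titration of the compounds with 5-LOX. Association constant Ka was obtained from 1/(Af−Aobs) = 1/(Af−Afc) + 1/(Ka[Af−Afc][L]). Ki was calculated as IC50/(1+[L]/Kd) using IC50 values from the enzyme immunoassay.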

[11] = target: T2, Polyunsaturated fatty acid 5-lipoxygenase (Homo sapiens); assay: as §2; method in brief: as §3
HeLa = assay: Cytotoxicity against human HeLa cells assessed as cell viability at […] after 15 to 45 hrs by MTT assay; format: cell-based
[12] = target: T1, Polyunsaturated fatty acid 5-lipoxygenase; assay: Inhibition of 5-LOX (unknown origin) using arachidonic acid as substrate after 5 mins by EIA in presence of pig liver esterase
Method in brief: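 Same 5-LOX colorimetric immunoassay kit procedure (compounds at 0.01–100 µM in DMSO, AA substrate, chromogen, 490 nm, duplicates). Ester compounds were first treated with pig liver esterase, extracted per a reported procedure, before addition to the 5-LOX enzyme.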

[13] = Octanol-water partition coefficient, log P of the compound; format: physicochemical

| IC50 [1] [nM] | inhibition [2] | inhibition [3] | inhibition [4] [%] | inhibition [5] | inhibition [6] [%] | inhibition [7] [%] | inhibition [8] [%] | inhibition [9] [%] | Ki [10] [nM] | Ka [11] | IC50 [12] [nM] | logP [13] | Compound | Activity (HeLa) |
| --- | --- | --- | --- | --- | --- | --- | --- | --- | --- | --- | --- | --- | --- | --- |
| 1.6 | – | – | – | – | – | – | – | – | – | – | – | – | CC(C)(C)Sc1c(CC(C)(C)C(=O)O)n(Cc2ccc(Cl)cc2)c2ccc(OCc3ccc4ccccc4n3)cc12 [QUIFLAPON] | – |
| 8330 | inactive | inactive | 40 | inactive | 51.2 | 55 | 44.8 | 36 | – | – | – | – | COC(=O)CC[C@@H](NC(=O)C(=O)c1c[nH]c2ccccc12)C(=O)OC | – |
| 97 | inactive | inactive | 50.5 | inactive | 87.6 | 90.6 | 59.5 | 42 | 95 | 1.1 ×10⁵ /M | – | – | Cc1ccc(S(=O)(=O)n2cc(C(=O)C(=O)N[C@H](CCC(=O)O)C(=O)O)c3ccccc32)cc1 | – |
| 8.6 | inactive | inactive | 63.5 | inactive | 91.2 | 97.5 | 78.4 | 57.4 | 8.4 | 2.07 ×10⁶ /M | – | – | Cc1ccc(S(=O)(=O)n2cc(C(=O)C(=O)NCC(=O)O)c3ccccc32)cc1 | Non-toxic |
| – | inactive | inactive | 41.1 | inactive | 49.8 | 65 | 43.4 | 35 | – | – | – | – | COC(=O)[C@@H](Cc1c[nH]c2ccccc12)NC(=O)C(=O)c1c[nH]c2ccccc12 | – |
| 330 | inactive | inactive | 48.7 | inactive | 69.3 | 72 | 54.5 | 38.5 | 320 | 1.2 ×10⁵ /M | 750 | 2.19 | COC(=O)[C@H]1CCCN1C(=O)C(=O)c1cn(S(=O)(=O)c2ccc(C)cc2)c2ccccc12 | – |
| 10 | inactive | inactive | 56.5 | inactive | 81.5 | 85 | 67.3 | 51 | 9.9 | 3.6 ×10⁵ /M | – | – | Cc1ccc(S(=O)(=O)n2cc(C(=O)C(=O)N[C@H](Cc3c[nH]c4ccccc34)C(=O)O)c3ccccc32)cc1 | – |
| – | inactive | inactive | 37.7 | inactive | 45.5 | 65 | 40.8 | 30 | – | – | – | – | COC(=O)[C@@H](Cc1cnc[nH]1)NC(=O)C(=O)c1c[nH]c2ccccc12 | – |
| 4330 | inactive | inactive | 40.5 | inactive | 58.2 | 63.8 | 45.3 | 30 | 4160 | 1.01 ×10⁴ /M | 2980 | 1.98 | COC(=O)[C@@H](Cc1cnc[nH]1)NC(=O)C(=O)c1cn(S(=O)(=O)c2ccc(C)cc2)c2ccccc12 | – |
| 3500 | inactive | inactive | 46.2 | inactive | 55.5 | 70 | 47.8 | 40 | – | – | – | – | COC(=O)CNC(=O)C(=O)c1c[nH]c2ccccc12 | – |
| 900 | inactive | inactive | 35.2 | inactive | 60.3 | 65 | 51.8 | 18.5 | 820 | 1.06 ×10⁵ /M | 130 | 2.12 | COC(=O)CC[C@@H](NC(=O)C(=O)c1cn(S(=O)(=O)c2ccc(C)cc2)c2ccccc12)C(=O)OC | – |
| 5460 | inactive | inactive | 25.5 | inactive | 59.8 | 60.6 | 40.2 | 22.5 | – | – | – | – | COC(=O)[C@H]1CCCN1C(=O)C(=O)c1c[nH]c2ccccc12 | – |
| 9.7 | inactive | inactive | 51.5 | inactive | 85 | 98 | 67.7 | 50 | 9.5 | 2.32 ×10⁶ /M | 8 | 2.21 | COC(=O)CNC(=O)C(=O)c1cn(S(=O)(=O)c2ccc(C)cc2)c2ccccc12 | Non-toxic |
| 2800 | inactive | inactive | 28.5 | inactive | 55.5 | 64.7 | 48.7 | 20 | 2530 | 3.7 ×10⁴ /M | – | – | Cc1ccc(S(=O)(=O)n2cc(C(=O)C(=O)N[C@H](Cc3cnc[nH]3)C(=O)O)c3ccccc32)cc1 | – |
| 600 | inactive | inactive | 45 | inactive | 68.8 | 74.3 | 53.5 | 27.3 | 510 | 2.6 ×10⁵ /M | – | – | Cc1ccc(S(=O)(=O)n2cc(C(=O)C(=O)N3CCC[C@@H]3C(=O)O)c3ccccc32)cc1 | – |
| 52 | inactive | inactive | 55.3 | inactive | 75.5 | 80.4 | 62.7 | 45.5 | 37 | 6.67 ×10⁵ /M | 14 | 2.34 | COC(=O)[C@@H](Cc1c[nH]c2ccccc12)NC(=O)C(=O)c1cn(S(=O)(=O)c2ccc(C)cc2)c2ccccc12 | – |

Reference: ChEMBL document CHEMBL3112507 (Bioorg Med Chem, 2014)
